Data as given in ChEMBL document CHEMBL1136923, “Highly potent, orally available anti-inflammatory broad-spectrum chemokine inhibitors” (J Med Chem, 2009).

Tests used:
[1] = target: C-C chemokine receptor type 2 (Homo sapiens) (UniProt P41597); assay: Antagonist activity at CCR2 in human THP1 cells assessed as inhibition of CCL2-induced chemotaxis at 1000 nM after 2 hrs by microtiter format trans-well migration assay; format: functional, cell-based; details: THP-1
Outline: (§1)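 Microtiter trans-well migration assay in Gey's balanced salt solution with 1 mg/mL endotoxin-free BSA, no fetal calf serum. Migration ran 2 h at 37 °C. Compounds dissolved in DMSO and added to both top and bottom compartments, final DMSO 1%.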

[2] = target: C-C chemokine receptor type 2 (Homo sapiens) (UniProt P41597); assay: Antagonist activity at CCR2 in human THP1 cells assessed as inhibition of CCL2-induced chemotaxis at 100 nM after 2 hrs by microtiter format trans-well migration assay; format: functional, cell-based; details: THP-1; outline: as §1
[3] = target: T1, C-C chemokine receptor type 1 (Homo sapiens) (UniProt P32246); assay: Antagonist activity at CCR1 in human THP1 cells assessed as inhibition of CCL3-induced chemotaxis at 100 nM after 2 hrs by microtiter format trans-well migration assay; format: functional, cell-based; details: THP-1; outline: as §1
T1 sequence (whole entry): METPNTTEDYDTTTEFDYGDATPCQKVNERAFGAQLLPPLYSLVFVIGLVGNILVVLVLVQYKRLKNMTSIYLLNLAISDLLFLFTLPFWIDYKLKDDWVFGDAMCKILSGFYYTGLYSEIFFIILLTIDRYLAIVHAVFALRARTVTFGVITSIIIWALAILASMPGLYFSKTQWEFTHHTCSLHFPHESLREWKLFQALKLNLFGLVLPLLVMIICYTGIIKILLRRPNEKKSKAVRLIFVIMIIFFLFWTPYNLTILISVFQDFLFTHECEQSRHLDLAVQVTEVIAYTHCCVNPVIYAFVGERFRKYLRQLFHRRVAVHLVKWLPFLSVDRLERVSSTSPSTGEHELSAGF

[4] = target: T1, C-C chemokine receptor type 1 (Homo sapiens); assay: Antagonist activity at CCR1 in human THP1 cells assessed as inhibition of CCL3-induced chemotaxis at 10 nM after 2 hrs by microtiter format trans-well migration assay; format: functional, cell-based; details: THP-1; outline: as §1
[5] = target: T1, C-C chemokine receptor type 1 (Homo sapiens); assay: Antagonist activity at CCR1 in human THP1 cells assessed as inhibition of CCL3-induced chemotaxis at 0.01 nM after 2 hrs by microtiter format trans-well migration assay; format: functional, cell-based; details: THP-1; outline: as §1
[6] = target: C-C chemokine receptor type 5 (Homo sapiens) (UniProt P51681); assay: Antagonist activity at CCR5 in human THP1 cells assessed as inhibition of CCL5-induced chemotaxis at 10 nM after 2 hrs by microtiter format trans-well migration assay; format: functional, cell-based; details: THP-1; outline: as §1
C-C chemokine receptor type 5 (Homo sapiens), sequence (P51681 whole entry, looked up): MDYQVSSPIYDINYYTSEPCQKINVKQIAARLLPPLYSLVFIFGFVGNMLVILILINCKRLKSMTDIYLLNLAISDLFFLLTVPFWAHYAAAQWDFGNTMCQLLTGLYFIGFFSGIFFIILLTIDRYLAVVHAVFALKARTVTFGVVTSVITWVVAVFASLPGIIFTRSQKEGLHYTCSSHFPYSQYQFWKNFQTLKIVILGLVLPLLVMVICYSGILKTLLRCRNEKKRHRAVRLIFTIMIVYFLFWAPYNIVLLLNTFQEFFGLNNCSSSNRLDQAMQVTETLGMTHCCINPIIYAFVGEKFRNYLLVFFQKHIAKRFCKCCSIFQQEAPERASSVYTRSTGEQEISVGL

[7] = target: C-X-C chemokine receptor type 4 (Homo sapiens) (UniProt P61073); assay: Antagonist activity at CXCR4 in human THP1 cells assessed as inhibition of CXCL12-induced chemotaxis at 1 nM after 2 hrs by microtiter format trans-well migration assay; format: functional, cell-based; details: THP-1; outline: as §1
C-X-C chemokine receptor type 4 (Homo sapiens), sequence (P61073 whole entry): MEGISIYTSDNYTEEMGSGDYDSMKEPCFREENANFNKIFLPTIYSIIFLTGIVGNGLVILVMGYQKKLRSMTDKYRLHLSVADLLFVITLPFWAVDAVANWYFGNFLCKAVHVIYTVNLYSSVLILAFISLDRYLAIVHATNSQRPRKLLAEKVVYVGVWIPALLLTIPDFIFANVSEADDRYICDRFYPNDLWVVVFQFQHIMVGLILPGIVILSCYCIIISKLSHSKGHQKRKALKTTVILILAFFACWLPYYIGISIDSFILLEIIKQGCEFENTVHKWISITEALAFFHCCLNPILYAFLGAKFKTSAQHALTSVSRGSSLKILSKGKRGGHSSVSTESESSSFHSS

[8] = target: T2, C5a anaphylatoxin chemotactic receptor 1 (Homo sapiens) (UniProt P21730); assay: Antagonist activity at C5a receptor in human PMNC assessed as inhibition of C5a-induced chemotaxis at 1000 nM after 2 hrs by microtiter format trans-well migration assay; format: functional; outline: as §1
T2 sequence (whole entry): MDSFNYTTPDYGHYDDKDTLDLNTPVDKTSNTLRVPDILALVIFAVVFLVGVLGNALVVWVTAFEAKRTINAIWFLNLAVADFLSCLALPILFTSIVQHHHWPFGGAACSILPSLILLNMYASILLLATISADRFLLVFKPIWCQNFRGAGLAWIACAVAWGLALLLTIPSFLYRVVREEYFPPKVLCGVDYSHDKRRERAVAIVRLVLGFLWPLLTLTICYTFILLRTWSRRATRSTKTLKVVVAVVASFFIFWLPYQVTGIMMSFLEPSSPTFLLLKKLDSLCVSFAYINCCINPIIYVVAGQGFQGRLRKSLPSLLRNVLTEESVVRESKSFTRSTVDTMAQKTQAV

[9] = target: T2, C5a anaphylatoxin chemotactic receptor 1 (Homo sapiens); assay: Antagonist activity at C5a receptor in human PMNC assessed as inhibition of C5a-induced chemotaxis at 1 nM after 2 hrs by microtiter format trans-well migration assay; format: functional; outline: as §1
[10] = target: C-X-C chemokine receptor type 4 (Homo sapiens) (UniProt P61073); assay: Antagonist activity at CXCR4 in human THP1 cells assessed as inhibition of CXCL12-induced chemotaxis at 0.1 nM after 2 hrs by microtiter format trans-well migration assay; format: functional, cell-based; details: THP-1; outline: as §1
[11] = target: C-X-C chemokine receptor type 4 (Homo sapiens) (UniProt P61073); assay: Antagonist activity at CXCR4 in human THP1 cells assessed as inhibition of CXCL12-induced chemotaxis at 0.01 nM after 2 hrs by microtiter format trans-well migration assay; format: functional, cell-based; details: THP-1; outline: as §1
THP-1 [12] = assay: Endogenous chemoattractant activity at human THP1 cells assessed as cell migration at 1 nM after 2 hrs by microtiter format trans-well migration assay; format: functional
THP-1 [13] = assay: Endogenous chemoattractant activity at human THP1 cells assessed as cell migration at 0.1 nM after 2 hrs by microtiter format trans-well migration assay; format: functional
THP-1 [14] = assay: Endogenous chemoattractant activity at human THP1 cells assessed as cell migration at 0.01 nM after 2 hrs by microtiter format trans-well migration assay; format: functional
THP-1 [15] = assay: Cytotoxicity against human THP1 cells up to 100 uM by trypan blue exclusion assay; format: cell-based
Mus musculus [16] = assay: Antiinflammatory activity in mouse assessed as inhibition of LPS-induced TNFalpha upregulation at 0.0025 ug, sc measured 2 hrs after LPS challenge; format: functional
Outline: (§2)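 Murine sublethal endotoxemia: LPS given intraperitoneally, with serum TNF-α measured 2 h after the LPS injection as the end point. Compound was given subcutaneously or orally. Vehicle was 0.6% DMSO and 1% carboxymethylcellulose (final concentrations) in sterile water. Effect is reported as % relative to control.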

Mus musculus [17] = assay: Antiinflammatory activity in mouse assessed as inhibition of LPS-induced TNFalpha upregulation at 0.000225 mg, sc measured 2 hrs after LPS challenge; format: functional
Outline: (§3)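 Murine sublethal endotoxemia: LPS given intraperitoneally, serum TNF-α measured 2 h after LPS injection. Compound vehicle 0.6% DMSO plus 1% carboxymethylcellulose (final concentrations) in sterile water.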

Mus musculus [18] = assay: Antiinflammatory activity in mouse assessed as inhibition of LPS-induced TNFalpha upregulation at 0.00075 mg, sc measured 2 hrs after LPS challenge; format: functional; outline: as §3
Mus musculus [19] = assay: Antiinflammatory activity in mouse assessed as inhibition of LPS-induced TNFalpha upregulation at 0.075 mg, po measured 2 hrs after LPS challenge; format: functional; outline: as §2
[20] = Fractional bioavailability in Sprague-Dawley rat at 3 mg/kg, po administered as single dose; format: ADME, organism-based; details: in vivo
Outline: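 Male Sprague-Dawley rats, three per compound, receive a single oral dose by gavage in 1% carboxymethylcellulose in 0.9% saline, with food and water ad libitum. Plasma is sampled from 5 to 480 min and drug is quantified by positive-mode LC/MS/MS after acetonitrile/formic acid extraction. The lower limit of quantitation is about 2 ng/mL. Exposure is AUC(0→t) by the linear/log trapezoidal rule, and F is oral fractional bioavailability.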

[21] = AUC (0 to t) in Sprague-Dawley rat at 3 mg/kg, po administered as single dose; format: ADME, organism-based; parameters: dose 3 mg/kg, route oral; details: plasma
Outline: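 Male Sprague-Dawley rats, three per compound per route, single dose. IV vehicle 5% DMSO in 0.9% saline; oral gavage vehicle 1% carboxymethylcellulose in 0.9% saline; fed ad libitum. Plasma taken 5–480 min post-dose, extracted with 0.1% formic acid in acetonitrile, quantified by LC/MS/MS (positive mode). AUC(0–t) by linear/log trapezoidal rule; IV curve back-extrapolated assuming initial volume 0.26 L/kg.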

C-C chemokine receptor type 2 (Homo sapiens), sequence (P41597 whole entry, looked up): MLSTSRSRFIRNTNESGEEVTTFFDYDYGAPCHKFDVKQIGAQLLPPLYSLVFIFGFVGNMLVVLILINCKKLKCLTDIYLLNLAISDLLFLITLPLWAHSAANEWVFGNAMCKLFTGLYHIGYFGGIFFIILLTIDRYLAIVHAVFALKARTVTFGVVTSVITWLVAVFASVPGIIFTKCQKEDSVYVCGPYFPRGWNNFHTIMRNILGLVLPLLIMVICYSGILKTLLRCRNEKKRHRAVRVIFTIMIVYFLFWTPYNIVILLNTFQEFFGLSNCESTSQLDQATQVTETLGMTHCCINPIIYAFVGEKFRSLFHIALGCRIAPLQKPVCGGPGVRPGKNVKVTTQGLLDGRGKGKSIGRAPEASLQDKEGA

inhibition [1]: 97%
inhibition [2]: 93%
inhibition [3]: 95%
inhibition [4]: 98%
inhibition [5]: 21%
inhibition [6]: 102%
inhibition [7]: 99%
inhibition [10]: 13%
inhibition [11]: 15.5%
bioavailability [20]: 16%
AUC(0-t) [21]: 183 ng·h/mL
Compound: CCCCCCCCCCC(C)(C)C(=O)N[C@H]1CCCCNC1=O
inhibition [8]: 26%
inhibition [9]: 17.5%
Activity (THP-1 [12]): 4335%
Activity (THP-1 [13]): 2556%
Activity (THP-1 [14]): 5337%
Activity (THP-1 [15]): Non-toxic
inhibition (INH) (Mus musculus [16]): 29%
inhibition (INH) (Mus musculus [17]): 68%
inhibition (INH) (Mus musculus [18]): 57%
inhibition (INH) (Mus musculus [19]): 80%
